ATG4B inh: ATG4B (human) cysteine protease inhibition; Q9Y4P1; ATG4B cleavage of LC3-PLA2, NBD-HPC fluorescence, 1 h; inhibition, % at 8.33 µM; 340,000 tested, 0.51% active; AID 504462; in the data active = inhibition above about 40%
Target sequence (Q9Y4P1 whole entry, looked up): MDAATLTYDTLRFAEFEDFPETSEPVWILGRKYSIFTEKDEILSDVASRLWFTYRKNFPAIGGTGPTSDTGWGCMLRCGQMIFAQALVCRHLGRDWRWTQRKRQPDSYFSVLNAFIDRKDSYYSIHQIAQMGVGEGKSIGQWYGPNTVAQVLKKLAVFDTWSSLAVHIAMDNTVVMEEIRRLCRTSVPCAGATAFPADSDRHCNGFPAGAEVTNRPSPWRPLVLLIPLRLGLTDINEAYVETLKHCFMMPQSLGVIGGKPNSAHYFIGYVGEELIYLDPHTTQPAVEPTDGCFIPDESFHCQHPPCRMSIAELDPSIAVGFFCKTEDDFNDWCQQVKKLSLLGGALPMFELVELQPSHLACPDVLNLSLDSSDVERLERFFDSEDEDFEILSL
MPTP block: permeability transition pore inhibition; isolated mouse mitochondria, Ca2+ swelling absorbance, 30 min; inhibition, % at 10 µM; 360,000 tested, 1.4% active;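 active = inhibition of 50% or more, scaled per plate between neutral and stimulator controls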
SKN-1 inh: inhibitors of C. elegans SKN-1; C. elegans VP596 Pgst-4::GFP/RFP ratio, acrylamide-induced, 24 h; inhibition, % at 21.8 µM; 360,000 tested, 0.49% active; AID 624304;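 active = interference check ratio from 0.5 to 1.5 plus GFP to RFP signal ratio inhibition reaching or exceeding a fixed threshold, cut at about 30% in these data, passing the limit was not always enough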
MT1-MMP act inh: inhibitors of human MT1-MMP activation | P50281 | HT1080 RFP-PRO-GFP cells, GFP/RFP ratio fluorescence, overnight; percent of plate control window, DMSO zero | GFP/RFP ratio change, % at 20 µM | 360,000 tested, 0.061% active | AID 651647;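 active = GFP/RFP ratio change of at least 30% with cell ATP level not reduced by more than half and red fluorescence within 50% of control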
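Material: RFP-PRO-GFP reporter HT1080 cells. Dosing: single-point 20 µM compound, 1% DMSO. Controls: DMSO and RFP-L50D-GFP cell wells. Timing: cells overnight before dosing, compound overnight, 37 °C, 5% CO2. Measure: GFP/RFP fluorescence ratio.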
Of the large screens only hits and unclear results are named; the others gave an inactive call; ! = a repeat was not active. Hits are enriched below; roughly 2.3% of the tested compounds scored in any of these assays.

COc1ccc(S(=O)(=O)N2CCCCCC2)cc1C(=O)N(C)Cc1ccc(OC)c(OC)c1OC	none
COc1cc(/C=C2\SC(=O)N(CC(=O)Nc3cccc(C)c3)C2=O)cc([N+](=O)[O-])c1O	none
COc1cc(/C=C2\C(=N)N3N=C(N4CCOCC4)SC3=NC2=O)ccc1OC(=O)c1ccccc1	none
NS(=O)(=O)c1ccc(N=Nc2c(O)ccc3ccccc23)cc1	none
S=C(NCCc1cccc(Cl)c1)NCc1ccccc1	none (no result: ATG4B inh)
C=CCOC(=O)C1=C[C@@H](c2csc3ccccc23)[C@H](CCCO)[C@@H](OCC)O1	none
COC(=O)/C=C/c1c(C)nc(NCc2ccccc2)nc1Cl	none
Cc1cc(Oc2ccccc2)nc(NCc2ccccc2)n1	none
Cc1ccc(/C=C2\CCC3=C2OC(N)=C(C#N)C3c2ccc(C)cc2)cc1 (stereo not drawn)	SKN-1 inh 35
CCC(C)(C)c1nnc(NC(=O)CCC2CCCCC2)s1	SKN-1 inh 36
Cc1ccc(Nc2nc(CSc3nnnn3-c3ccccc3)cs2)cc1	none
C#Cc1ccc2c(c1)COc1c3ccccc3nn1-2	SKN-1 inh 48
N#Cc1c(NCc2ccccc2)ccnc1Cl	none
O=C(c1cccs1)c1ccc(-c2cccs2)s1	SKN-1 inh 62
Clc1ccc(-n2nnc(-c3cccnc3)n2)cc1Cl	SKN-1 inh 59
Cc1cc(C)n2c(=O)c3ccc(Cl)cc3nc2c1C#N	none
O=C(CSCc1cccc(Br)c1)N=Nc1c(O)[nH]c2ccccc12	none
CC[n+]1ccccc1/C=C/c1ccc(N(C)C)cc1	SKN-1 inh 40.7
C=CCn1c(SCC(=O)c2c(N)n(C)c(=O)n(C)c2=O)nnc1-c1ccoc1C	SKN-1 inh 35
Nc1ccccc1C(=O)NNC1=C(C(=O)C(F)(F)F)CCC1	none
N#Cc1c(N)oc(-c2ccc3c(c2)OCO3)c1-c1ccc2c(c1)OCO2	SKN-1 inh 43
Cc1cccc(NC(=O)c2cc(-c3cc(C)ccc3O)n[nH]2)c1	none
O=C(/C=C/c1cccs1)c1ccc(N2CCOCC2)cc1	SKN-1 inh 36.1
CSC(=NCCCN1CCOCC1)NS(=O)(=O)c1cccs1	SKN-1 inh 43.3!
[O-]/[N+](=C\c1ccco1)c1ccc(Cl)cc1	SKN-1 inh 35.7
NC(=O)c1ccc(-c2nnn(CC(=O)Nc3cccc(S(=O)(=O)N4CCCC4)c3)n2)cc1	none
O=C(CSc1nnc(NC(=O)c2ccco2)s1)Nc1ccc(F)cc1F	none
Cc1ccc(Nc2nc(N)nc(CSc3nnc(-c4ccncc4)o3)n2)cc1	SKN-1 inh 46
COc1ccc(CCc2nnc(CCC(=O)NCCc3ncccc3C)o2)cc1	none
CSc1ncccc1C(=O)OC(C)C(=O)Nc1cccc(S(=O)(=O)N2CCOCC2)c1 (stereo not drawn)	none
Cc1cc(C)c2cc(C#N)c(N3CCCC3)nc2c1	SKN-1 inh 48
O=C1/C(=C/N(C(=O)c2ccco2)c2ccc(Br)cc2)Sc2ccccc21	SKN-1 inh 37.9
Cc1[nH]c(-c2ccc(F)cc2)cc1C(=O)N1CCN(c2cccc(Cl)c2)CC1	none
CC1=C(/C=C/C(C)=N\NC(=O)c2ccncc2)C(C)(C)CCC1	none
COc1ccc(N(CC(=O)NC2CCCCC2)C(=O)CNC(=O)c2cccs2)cc1	SKN-1 inh 41
c1ccc(-c2nc(CSc3nnc(-c4cccs4)o3)cs2)cc1	SKN-1 inh 29
Cc1[nH]c2ccccc2c1N=Nc1ccc(F)cc1	SKN-1 inh 87
Cc1cccc(NC(=O)NCc2ccc3c(c2)cc(C)n3C)c1	SKN-1 inh 49
COC(=O)CSc1nc2cc(C)cc(C)c2cc1C#N	SKN-1 inh 37
O=C(O)CCCN1C(=O)/C(=C\c2ccco2)SC1=S	none
Clc1ccc(-c2cnc3ccccc3n2)cc1	SKN-1 inh 42
O=C(NCc1ccccc1)c1ccc2c(=O)[nH]c3c(C(=O)NCC4CCCO4)sc(=S)n3c2c1 (stereo not drawn)	none
COc1ccc(OCC(=O)Sc2ccc(C)cc2)cc1	SKN-1 inh 43
COc1ccc(NS(=O)(=O)c2cccc(-c3nnc(-c4ccccc4)o3)c2)cc1	SKN-1 inh 34.0
Cc1oc(/N=C/c2ccccc2)c(C#N)c1C	none
Clc1ccsc1-c1ccc2ccccc2n1	SKN-1 inh 89.7

Source: PubChem BioAssay
